From ChEMBL document CHEMBL4033652, “Design, synthesis, and pharmacological evaluation of 4-azolyl-benzamide derivatives as novel GPR52 agonists” (Bioorg Med Chem, 2017) come the findings set out here.

In data set [1] the target is T1, G-protein coupled receptor 52 (Homo sapiens, UniProt Q9Y2T5). Kind of data set: Agonist activity at human GPR52 expressed in CHO cells assessed as increase in cAMP level after 30 mins by AlphaScreen assay. Format: functional, cell-based. In a few lines: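 CHO cells stably expressing human GPR52 (10,000/well) exposed to compound at various concentrations, 30 min, 37°C, in HBSS with 5 mM HEPES pH 7.6, 0.5% BSA, 100 µM IBMX and 100 µM Ro20-1724. AlphaScreen acceptor/donor beads added overnight at room temperature. Response expressed relative to a reference benzofuran agonist (100%). EC50 from mean curves, n = 2–4, 95% CI.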

Data set [2] addresses T1, G-protein coupled receptor 52. Kind of data set: Agonist activity at human GPR52 expressed in CHO cells assessed as increase in cAMP level after 30 mins by AlphaScreen assay relative to (N-(2-hydroxyethyl)-3-(2-(3-(trifluoromethyl)benzyl)-1-benzofuran-4-yl)benzamide). Format: functional, cell-based. A digest of the protocol: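 CHO cells stably expressing human GPR52, 10,000 cells per well, exposed to compound 30 min at 37°C in HBSS with 5 mM HEPES pH 7.6, 0.5% BSA, 100 µM IBMX and 100 µM Ro20-1724. cAMP measured by AlphaScreen with acceptor and biotinylated donor beads after overnight room-temperature incubation. Emax set relative to the reference benzofuran benzamide (100%). EC50 taken from mean curves, n = 2–4, with 95% CI.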

Data set [3] can be described thus: Oral bioavailability in Sprague-Dawley rat at 1 mg/kg administered as cassette dose by LC-MS/MS analysis. Format: ADME, organism-based. As to conditions: in vivo. In a few lines:
(§1)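 Cassette dosing in non-fasted male SD rats (n = 3): i.v. 0.1 mg/kg or p.o. 1 mg/kg. Plasma prepared from blood, deproteinized, centrifuged, supernatant measured by LC/MS/MS. AUC taken over 0–8 h.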

A short description of data set [4]: AUC (0 to 8 hrs) in Sprague-Dawley rat at 1 mg/kg, po administered as cassette dose by LC-MS/MS analysis. Format: ADME, organism-based. Also noted: time < 8 hr, dose 1 mg/kg, route oral. To be noted: in vivo. A digest of the protocol: as §1
The nature of data set [5]: Total clearance in Sprague-Dawley rat at 0.1 mg/kg, iv or 1 mg/kg, po administered as cassette dose by LC/MS/MS analysis. Format: ADME, organism-based. To be noted: in vivo. In a few lines:
as §1

T1 sequence (Q9Y2T5 whole entry): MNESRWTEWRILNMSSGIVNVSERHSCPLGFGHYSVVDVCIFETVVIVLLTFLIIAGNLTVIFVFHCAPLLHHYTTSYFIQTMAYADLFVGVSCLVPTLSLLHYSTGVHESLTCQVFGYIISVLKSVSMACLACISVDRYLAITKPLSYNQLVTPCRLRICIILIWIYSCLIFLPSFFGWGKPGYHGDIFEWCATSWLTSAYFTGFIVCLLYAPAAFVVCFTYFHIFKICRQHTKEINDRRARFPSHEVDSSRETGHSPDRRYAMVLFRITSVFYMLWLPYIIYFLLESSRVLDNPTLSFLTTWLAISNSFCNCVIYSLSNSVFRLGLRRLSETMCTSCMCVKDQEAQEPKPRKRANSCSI

Regarding `Cc1cc(-c2sc(Cc3ccc(Cl)cc3)nc2C)ccc1C(N)=O`, the EC50 in data set [1] was 210 nM. Also, the maximal effect (Emax) in data set [2] is 60%.

On to `Cc1cc(C(N)=O)ccc1-c1sc(Cc2cccc(C(F)(F)F)c2)nc1C`, for which the EC50 in data set [1] came out at 1400 nM. Besides, in data set [2], the maximum response (Emax) worked out at 87%.

`COc1cc(-c2sc(Cc3cccc(C(F)(F)F)c3)nc2C)ccc1C(N)=O`: the EC50 in data set [1] came out at 170 nM. Also, the Emax in data set [2] is 88%.

`Cc1nc(Cc2cccc(C(F)(F)F)c2)sc1-c1ccc(C(N)=O)c(C(C)C)c1`: the EC50 in data set [1] came out at 370 nM. Besides, the Emax in data set [2] came out at 63%.

`Cc1nc(Cc2cccc(C(F)(F)F)c2)sc1-c1ccc(C(N)=O)cc1`: the concentration giving a half-maximal response (EC50) in data set [1] was determined as 220 nM. Moreover, the maximal effect (Emax) in data set [2] turned out to be 93%.

`Cc1cc(-n2cc(Cc3cc(F)cc(C(F)(F)F)c3)nc2C)ccc1C(N)=O` had a bioavailability in data set [3] of 28.4%. Moreover, the concentration for a half-maximal effect (EC50) in data set [1] was found to be 59 nM. In data set [4], this compound came in with an area under the curve AUC(0-t) at 8 h of 268 ng·h/mL. Also, in data set [2], the Emax amounted to 107%. Besides, the clearance in data set [5] was 18.8 mL/min/kg.

Turning to `CCc1cc(-c2sc(Cc3cccc(C(F)(F)F)c3)nc2C)ccc1C(N)=O`, the EC50 in data set [1] is 83 nM. Further, in data set [2], the Emax came to 84%.

As for `Cc1cc(-c2sc(Cc3ccccc3Cl)nc2C)ccc1C(N)=O`, in data set [1], the concentration for a half-maximal effect (EC50) turned out to be 3900 nM. Moreover, the maximal response (Emax) in data set [2] was found to be 51%.

For `Cc1cc(-c2sc(Cc3cc(F)cc(C(F)(F)F)c3)nc2C)ccc1C(N)=O`, the bioavailability in data set [3] was 14%. The EC50 in data set [1] was found to be 11 nM. The compound also had an AUC(0-t) at 8 h in data set [4] of 60.5 ng·h/mL. For the same compound, in data set [2], the Emax turned out to be 93%. The same compound showed a clearance in data set [5] of 39.5 mL/min/kg.

With `Cc1cc(-c2sc(Cc3cccc(C(F)(F)F)c3)nc2C)ccc1C(N)=O`, in data set [1], the EC50 was 73 nM. The Emax in data set [2] was 86%.
